In brackets after ≈: the same amount, converted by molar mass. Activity calls are given as the source filed them. No cut-off for these calls is given here.
Columns and labels:
K562 = test: Antiproliferative activity against human K562 cells at 10 uM after 72 hrs by MTT assay; type: functional, cell-based
HCT-116 [1] = test: Antiproliferative activity against human HCT116 cells after 72 hrs by MTT assay; type: functional, cell-based; details: HCT-116, 72 h
HCT-116 [2] = test: Antiproliferative activity against human HCT116 cells at 10 uM after 72 hrs by MTT assay; type: functional, cell-based
A549 = test: Antiproliferative activity against human A549 cells at 10 uM after 72 hrs by MTT assay; type: functional, cell-based
[3] = Aqueous solubility of the compound in pure water by HPLC analysis; type: physicochemical
Outline: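 Solubility was measured in pure water by HPLC on a C18 column using acetonitrile–water 60/40 (v/v) at 1.0 mL/min, with detection at 254 nm, in triplicate.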

HCT-116 [4] = test: Antitumor activity against human HCT116 cells xenografted in BALB/c nude mouse assessed as reduction in tumor weight at 5 mg/kg, ip administered daily for 21 days; type: functional; design: scale not given: the % may be the effect or the level left
Outline: (§1)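 Male BALB/c nude mice, 3–5 weeks old, received 1×10^7 HCT-116 cells subcutaneously. Once tumors reached about 75 mm³, mice were randomized to groups of 8 and given 5 mg/kg intraperitoneally once daily for 21 days. Body weight was followed over time. At sacrifice, tumors were weighed, and inhibition (%) = (Wcontrol − Wtreated)/Wcontrol × 100. Data are mean ± SD.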

Mus musculus [5] = test: Toxicity in nude BALB/c mouse xenografted with human HCT116 cells assessed as effect on heart morphology at 5 mg/kg, ip administered daily for 21 days; type: organism-based; details: in vivo, 504 h
Outline: (§2)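 HCT-116 xenografts (1×10^7 cells s.c.) were grown in male BALB/c nude mice, 3–5 weeks old, to about 75 mm³. Mice (n = 8 per group) then received 5 mg/kg i.p. daily for 21 days. Liver, kidney, lung and heart were examined for size and morphology against vehicle-treated controls.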

Mus musculus [6] = test: Toxicity in nude BALB/c mouse xenografted with human HCT116 cells assessed as effect on kidney size at 5 mg/kg, ip administered daily for 21 days; type: organism-based; details: in vivo, 504 h; outline: as §2
HCT-8 = test: Antiproliferative activity against human HCT8 cells after 72 hrs by MTT assay; type: functional, cell-based; details: HCT-8, 72 h
Outline: (§3)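 Cells were cultured overnight in RPMI 1640 + 10% FBS, then treated in triplicate with vehicle or compound across the indicated concentrations for 72 h. MTT was added for the final 4 h, formazan was dissolved in DMSO, and absorbance was read at 570 nm. Inhibition rate = (1 − OD treated/OD control) × 100%, and the IC50 was derived from it.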

Mus musculus [7] = test: Toxicity in nude BALB/c mouse xenografted with human HCT116 cells assessed as effect on lung size at 5 mg/kg, ip administered daily for 21 days; type: organism-based; details: in vivo, 504 h; outline: as §2
Mus musculus [8] = test: Toxicity in nude BALB/c mouse xenografted with human HCT116 cells assessed as effect on kidney morphology at 5 mg/kg, ip administered daily for 21 days; type: organism-based; details: in vivo, 504 h; outline: as §2
Mus musculus [9] = test: Toxicity in nude BALB/c mouse xenografted with human HCT116 cells assessed as reduction in body weight at 5 mg/kg, ip administered daily for 21 days; type: organism-based; details: in vivo, 504 h; outline: as §1
[10] = Induction of intracellular ROS generation in human CCD-841 cells at 10 uM after 3 hrs by DCFH-DA-dye based fluorescence microscopy; type: cell-based
Outline: (§4)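 Cells were treated in triplicate with 10 µM compound or with vehicle DMSO (0.1%, v/v) for 3 h. Intracellular ROS was detected with a fluorescent probe, the legend citing DCFH-DA and the methods citing dihydroethidium (300/610 nm). Signals were read on a fluorescence microplate reader and imaged by fluorescence microscopy.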

[11] = Cytotoxicity against human CCD-841 cells assessed as reduction in cell viability after 72 hrs by MTT assay; type: cell-based; details: CCD-841, 72 h; outline: as §3
HT-29 = test: Antiproliferative activity against human HT-29 cells after 72 hrs by MTT assay; type: functional, cell-based; details: HT-29, 72 h; outline: as §3
Mus musculus [12] = test: Toxicity in nude BALB/c mouse xenografted with human HCT116 cells assessed as effect on heart size at 5 mg/kg, ip administered daily for 21 days; type: organism-based; details: in vivo, 504 h; outline: as §2
HCT-116 [13] = test: Induction of intracellular ROS generation in human HCT116 cells at 10 uM after 3 hrs by DCFH-DA-dye based fluorescence microscopy; type: functional, cell-based; outline: as §4
Mus musculus [14] = test: Toxicity in nude BALB/c mouse xenografted with human HCT116 cells assessed as effect on lung morphology at 5 mg/kg, ip administered daily for 21 days; type: organism-based; details: in vivo, 504 h; outline: as §2
[15] = Aqueous solubility of the compound in PBS buffer at pH 5 by HPLC analysis; type: physicochemical
Mus musculus [16] = test: Toxicity in nude BALB/c mouse xenografted with human HCT116 cells assessed as effect on liver morphology at 5 mg/kg, ip administered daily for 21 days; type: organism-based; details: in vivo, 504 h; outline: as §2
Mus musculus [17] = test: Toxicity in nude BALB/c mouse xenografted with human HCT116 cells assessed as effect on liver size at 5 mg/kg, ip administered daily for 21 days; type: organism-based; details: in vivo, 504 h; outline: as §2

| IC50 (HCT-116 [1]) | solubility [3] | Structure (SMILES) | Activity (K562) | Activity (HCT-116 [2]) | Activity (A549) | other results |
| --- | --- | --- | --- | --- | --- | --- |
| 7.95 µM | 47.9 µg/mL (≈ 197 µM) | Cc1cnc(/C=C/C(=O)N2CCC=CC2=O)cn1 | Active | Active | Active |  |
| 0.93 µM | 2.41 µg/mL (≈ 8.66 µM) | O=C1C=CCCN1C(=O)/C=C/c1ccc2ccccc2n1 | Active | Active | Active |  |
| 0.47 µM |  | O=C(/C=C/c1ccc2ccccc2n1)N1CCC=C(Cl)C1=O |  | Active |  | Activity (HCT-116 [4]): 52%; Activity (Mus musculus [5]): Non-Toxic; Activity (Mus musculus [6]): Non-Toxic; IC50 (HCT-8): 1.79 µM; Activity (Mus musculus [7]): Non-Toxic; Activity (Mus musculus [8]): Non-Toxic; Activity (Mus musculus [9]): Non-Toxic; Activity [10]: Non-Toxic; IC50 [11]: 50.8 µM; IC50 (HT-29): 0.92 µM; Activity (Mus musculus [12]): Non-Toxic; Activity (HCT-116 [13]): Active; Activity (Mus musculus [14]): Non-Toxic; solubility [15]: 1990 µg/mL (≈ 6370 µM); Activity (Mus musculus [16]): Non-Toxic; Activity (Mus musculus [17]): Non-Toxic |
|  | 1.63 µg/mL (≈ 5.14 µM) | COc1cc(/C=C/C(=O)N2CCC=CC2=O)cc(OC)c1OC [PIPLARTINE] | Active | Active | Active | Activity (HCT-116 [4]): 53% |
|  | 40.4 µg/mL (≈ 177 µM) | O=C1C=CCCN1C(=O)/C=C/c1ccccn1 |  |  |  |  |
| 3.19 µM | 59.8 µg/mL (≈ 261 µM) | O=C1C=CCCN1C(=O)/C=C/c1cnccn1 | Active | Active | Active |  |
| 7.05 µM | 46.2 µg/mL (≈ 202 µM) | O=C1C=CCCN1C(=O)/C=C/c1ccncc1 | Active | Active | Active |  |
| 8.17 µM | 1.95 µg/mL (≈ 7.01 µM) | O=C1C=CCCN1C(=O)/C=C/c1cnc2ccccc2c1 | Active | Active | Active |  |
| 8.9 µM | 48.2 µg/mL (≈ 198 µM) | Cc1nccnc1/C=C/C(=O)N1CCC=CC1=O | Active | Active | Active |  |
|  | 45.3 µg/mL (≈ 198 µM) | O=C1C=CCCN1C(=O)/C=C/c1cccnc1 |  |  |  |  |

Source: ChEMBL document CHEMBL4190248, “Synthesis and evaluation of N-heteroaromatic ring-based analogs of piperlongumine as potent anticancer agents” (Eur J Med Chem, 2017)
